Source: PubChem (several laboratories)
PHOSPHO1 inh: PubChem AID 1565. recombinant PHOSPHO1, absorbance phosphatase assay. 290,000 tested, 1.1% active. inhibition, % at 13.3 µM; in the data active = inhibition above about 60%
Target sequence (Q8TCT1 whole entry, looked up): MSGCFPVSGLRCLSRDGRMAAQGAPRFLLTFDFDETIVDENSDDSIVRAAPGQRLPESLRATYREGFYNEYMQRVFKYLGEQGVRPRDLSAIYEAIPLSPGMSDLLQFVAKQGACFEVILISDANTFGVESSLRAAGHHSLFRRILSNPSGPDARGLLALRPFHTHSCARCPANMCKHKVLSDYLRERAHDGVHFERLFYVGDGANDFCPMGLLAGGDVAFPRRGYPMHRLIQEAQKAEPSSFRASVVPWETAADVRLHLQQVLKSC
IMP-1 inhibitor: IMP-1 metallo-beta-lactamase inhibitors, primary screen, biochemical, epi-absorbance readout, Pseudomonas aeruginosa enzyme; metallo-beta-lactamase IMP-1 (Pseudomonas aeruginosa); purified IMP-1, nitrocefin hydrolysis, epi-absorbance fluorescence; inhibition, % at 5.6 µM; 290,000 tested, 0.45% active; AID 1556, 2009;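 active = inhibition above the mean plus 3 SD of all compounds in the same screening run, cut at about 4.5% in these data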
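Assay system: purified recombinant IMP-1 beta-lactamase. Input: IMP-1 0.2 nM before substrate addition. Buffer or medium: Zinc- and detergent-supplemented HEPES buffer, pH 7.1. Schedule: 25 °C, 15 min preincubation, 25 min reaction. Signal: Epi-absorbance fluorescence, 480 nm excitation, 530 nm emission. Evaluation: percent inhibition from optical density relative to buffer-blank wells.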
ASAP1 GAP inh: inhibitors of human ASAP1 ArfGAP activity, primary screen, biochemical, fluorescence polarization; AID 624377, 2012; inhibition, % at 16.5 µM; ASAP1-stimulated ARF1 GTP hydrolysis, GDP FP detection; 360,000 tested, 0.19% active; in the data active = inhibition above about 25%
Calb FLC: C. albicans growth inhibition with fluconazole, primary screen, CaCi-2 strain, Alamar Blue fluorescence; AID 1979, 2009; growth inhibition, % (concentration not given with the values); C. albicans CaCi-2 (fluconazole-resistant clinical isolate) + fluconazole, 48 h; 300,000 tested, 0.57% active;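 active = growth inhibition above about 58% in most replicates, limit read from the data, passing the limit was not always enough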;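 note: all wells also contain fluconazole at 8 µg/ml as a sub-toxic cotreatment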
ARFGAP1 inh: inhibitors of rat ARFGAP1 GAP activity, primary screen, biochemical, fluorescence polarization, GDP tracer. Arfgap1-stimulated ARF1 GTP hydrolysis, GDP FP detection. inhibition, % at 16.5 µM. 360,000 tested, 0.26% active;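 active = inhibition above a per-plate limit, mean inhibition of low control wells plus 3 SD, cut at about 25% in these data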
Target sequence (Q62848 1-136 limits assumed): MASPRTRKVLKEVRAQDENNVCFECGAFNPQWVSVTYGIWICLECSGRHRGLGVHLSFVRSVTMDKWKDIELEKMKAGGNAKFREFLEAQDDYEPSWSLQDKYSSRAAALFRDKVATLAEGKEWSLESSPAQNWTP
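material = rat Arfgap1 catalytic domain, aa 1-136 | also added = human ARF1(Δ1-17)-GTP substrate | compound dosing = one concentration, 16.5 µM, DMSO 1.26% | times = GTP hydrolysis reaction 2 h at 25 °C | measured by = FP, GDP Alexa 633 tracer displaced from anti-GDP antibody, 620/688 nm | evaluation = percent inhibition of Arfgap1-stimulated GTP hydrolysis | replication = single well per compound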
VIM-2 inh: VIM-2 metallo-beta-lactamase inhibitors, primary screen, biochemical, epi-absorbance readout, Pseudomonas aeruginosa enzyme; purified VIM-2, nitrocefin hydrolysis, epi-absorbance fluorescence; inhibition, % at 5.6 µM; 290,000 tested, 0.89% active; AID 1527, 2009;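 active = inhibition above the mean of all tested compounds plus 3 SD, cutoff set per screening run, cut at about 7.5% in these data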;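 note: red hydrolysis product quenches plate fluorescence so inhibitors raise well fluorescence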
A number is an active result; ! = repeats disagree. Rows were chosen to be rich in hits. Some 2.6% of all compounds tested hit in one or more screens of this group.

For COc1ccc(-n2c(C)nc3sc4c(c3c2=O)CCCC4)cc1 the results were PHOSPHO1 inh inactive, IMP-1 inhibitor inactive, Calb FLC inactive and VIM-2 inh inactive.
`Cc1ccc2[nH]c(=S)cc(C)c2c1` gave PHOSPHO1 inh 89, IMP-1 inhibitor inactive, ASAP1 GAP inh inactive, Calb FLC inactive, ARFGAP1 inh inactive and VIM-2 inh inactive.
For Cc1ccc(NC(=S)N/N=C2\CC3CC=CC23)c(C)c1 (stereo unspecified) the results were PHOSPHO1 inh 65, IMP-1 inhibitor inactive, ASAP1 GAP inh inactive, Calb FLC inactive, ARFGAP1 inh inactive and VIM-2 inh inactive.
`Cc1cc([N+](=O)[O-])ccc1-c1ccc(C2Nc3ccccc3C(=O)N2O)o1` (stereo unspecified) gave PHOSPHO1 inh inactive, IMP-1 inhibitor inactive, ASAP1 GAP inh inactive, Calb FLC 101.2, ARFGAP1 inh inactive and VIM-2 inh inactive.
`COc1cc(C(=S)N2CCN(C)CC2)ccc1OCC(=O)NCc1ccccc1` gave PHOSPHO1 inh inactive, IMP-1 inhibitor inactive, ASAP1 GAP inh inactive, Calb FLC inconclusive, ARFGAP1 inh inactive and VIM-2 inh inactive.
Cc1c(OCC(=O)N2C[C@H]3C[C@@H](C2)c2cccc(=O)n2C3)ccc2c3c(c(=O)oc12)CCCC3 was read as PHOSPHO1 inh inactive, IMP-1 inhibitor inactive, ASAP1 GAP inh inactive, Calb FLC inactive, ARFGAP1 inh inactive and VIM-2 inh inactive.
`CN1/C(=C/C(=O)c2cccs2)Sc2ccccc21` gave PHOSPHO1 inh inactive, IMP-1 inhibitor inactive, ASAP1 GAP inh inactive, Calb FLC 83.7, ARFGAP1 inh inactive and VIM-2 inh inactive.
`COC(=O)[C@]12C[C@H](CC(=O)NCc3cccc4ccccc34)C(=O)N(Cc3ccc4c(c3)OCO4)C1=C[C@H](C(C)(C)C)O[C@@H]2C` gave ASAP1 GAP inh inactive and ARFGAP1 inh inactive.
`CCOc1ccc(NC(=O)Nc2ccc3nsnc3c2)cc1` gave PHOSPHO1 inh inactive, IMP-1 inhibitor inactive, ASAP1 GAP inh inactive, Calb FLC inactive, ARFGAP1 inh inactive and VIM-2 inh inactive.
For COc1cccc(NC(=O)COc2ccc(C(=S)N3CCN(C)CC3)cc2OC)c1 the results were PHOSPHO1 inh inactive, IMP-1 inhibitor inactive, ASAP1 GAP inh inactive, Calb FLC inactive, ARFGAP1 inh inactive and VIM-2 inh 8.3.
CCc1ccc2c(c1)/C(=C/C(=O)c1cccs1)C(=O)N2 was read as PHOSPHO1 inh inactive, IMP-1 inhibitor inactive, ASAP1 GAP inh inactive, Calb FLC 98, ARFGAP1 inh inactive and VIM-2 inh inactive.
For CC(=O)Oc1cc(C)c(Cl)c2c(OC(C)=O)cc(C(C)=O)c(O)c12 the results were ASAP1 GAP inh inactive and ARFGAP1 inh inactive.
CCc1ccc(OCC(=O)NC2CCCCC2)c(Br)c1 was read as PHOSPHO1 inh inactive, IMP-1 inhibitor inactive, ASAP1 GAP inh inactive, Calb FLC inactive, ARFGAP1 inh inactive and VIM-2 inh inactive.
COc1ccc(N(C(=O)Cn2nnc3ccccc32)C(C(=O)NC(C)(C)C)c2ccc(OC)c(O)c2)cc1 (stereo unspecified) was read as PHOSPHO1 inh inactive, IMP-1 inhibitor inactive, ASAP1 GAP inh inactive, Calb FLC 78, ARFGAP1 inh inactive and VIM-2 inh inactive.
For COc1ccc(NC(=O)/C(C#N)=C\c2ccc(OCc3ccc(C(=O)O)cc3)c(OC)c2)cc1 the results were PHOSPHO1 inh 70, IMP-1 inhibitor inactive, ASAP1 GAP inh inactive, Calb FLC inactive, ARFGAP1 inh inactive and VIM-2 inh inactive.
Cn1c(N)nc2nc(CCc3ccccc3)c(=O)[nH]c2c1=O was read as PHOSPHO1 inh inactive, IMP-1 inhibitor 5.2, ASAP1 GAP inh inactive, Calb FLC inactive, ARFGAP1 inh inactive and VIM-2 inh inactive.
Screening CC1(C(=O)NS(C)(=O)=O)CCN1C(=O)C/C=C/c1ccccc1 (stereo unspecified) returned ASAP1 GAP inh inactive and ARFGAP1 inh inactive.
Cc1nc2ccccn2c1C(=O)N/N=C/c1ccc([N+](=O)[O-])o1 was read as PHOSPHO1 inh inactive, IMP-1 inhibitor inactive, ASAP1 GAP inh inactive, Calb FLC 100, ARFGAP1 inh inactive and VIM-2 inh inactive.
`O=S(=O)(CS(=O)(=O)c1ccc(Br)cc1)c1ccc(Br)cc1` gave ASAP1 GAP inh inactive and ARFGAP1 inh inactive.
CCOC(=O)CSc1nc2sc3c(c2c(=O)n1-c1ccc(OC)cc1)CCN(C)C3 was read as PHOSPHO1 inh inactive, IMP-1 inhibitor inactive, ASAP1 GAP inh inactive, Calb FLC inactive, ARFGAP1 inh inactive and VIM-2 inh inactive.
O=C(O)c1sc2cc(C(F)(F)F)cnc2c1-c1ccccc1 was read as PHOSPHO1 inh inactive, IMP-1 inhibitor inactive, ASAP1 GAP inh 25.0, Calb FLC inconclusive, ARFGAP1 inh inactive and VIM-2 inh inactive.
Screening Cc1cc(NC(=O)c2ccc([N+](=O)[O-])o2)ccc1NC(=O)c1ccco1 returned PHOSPHO1 inh inactive, IMP-1 inhibitor inactive, ASAP1 GAP inh inactive, Calb FLC 58, ARFGAP1 inh inactive and VIM-2 inh inactive.
O=[N+]([O-])c1ccc(Sc2n[nH]c(-c3ccccc3)n2)nc1 was read as PHOSPHO1 inh 84, IMP-1 inhibitor inactive, ASAP1 GAP inh inactive, Calb FLC inactive, ARFGAP1 inh inactive and VIM-2 inh inactive.
`CN(C)S(=O)(=O)c1cccc(NC(=S)Nc2ccc3cn[nH]c3c2)c1` gave PHOSPHO1 inh inactive, IMP-1 inhibitor inactive, ASAP1 GAP inh inactive, Calb FLC inactive, ARFGAP1 inh inactive and VIM-2 inh inactive.
`O=C1c2ccccc2C(=O)N1CCCCN(C(=O)c1ccc([N+](=O)[O-])cc1)c1ccc(Cl)cc1` gave PHOSPHO1 inh inactive, IMP-1 inhibitor 37.2, ASAP1 GAP inh inactive, Calb FLC inactive, ARFGAP1 inh inactive and VIM-2 inh inactive.
CCC(c1nnc(SCC(=O)Nc2cc(Cl)ccc2C#N)n1C1CCCCC1)N(C)C (stereo unspecified) was read as PHOSPHO1 inh inactive, IMP-1 inhibitor inactive, ASAP1 GAP inh inactive, Calb FLC inactive, ARFGAP1 inh inactive and VIM-2 inh inactive.
`CCn1c(-c2ccc(-c3ccccc3)cc2)c[nH]c1=S` gave PHOSPHO1 inh 97, IMP-1 inhibitor inactive, ASAP1 GAP inh inactive, Calb FLC inactive, ARFGAP1 inh inactive and VIM-2 inh inactive.
Screening Cc1cc(N2CCN(CC(C)(C)O)C[C@H]2C)ccc1N1CCN(Cc2ccccc2)[C@H](C)C1 returned ASAP1 GAP inh inactive and ARFGAP1 inh inactive.
For Cc1ccc(S(=O)(=O)C/N=C(/NC(=S)N(c2ccccc2)c2ccccc2)c2ccccc2)cc1 the results were PHOSPHO1 inh 66.4, IMP-1 inhibitor inactive, ASAP1 GAP inh inactive, Calb FLC inactive, ARFGAP1 inh inactive and VIM-2 inh inactive.
For Oc1ccc(C(c2nnnn2C2CCCC2)N2CCc3ccccc3C2)cc1 (stereo unspecified) the results were PHOSPHO1 inh 84, IMP-1 inhibitor inactive, ASAP1 GAP inh inactive, Calb FLC inactive, ARFGAP1 inh inactive and VIM-2 inh inactive.
